# Measured values from different studies.
# Compare with care: the assays were run in different laboratories.
# Organism: Human immunodeficiency virus 1
# Observed: viral replication
SMILES,test,system,setting,measurement,value
CN1CC[C@H](c2c(O)cc(O)c3c(=O)cc(-c4ccccc4Cl)oc23)[C@H](O)C1,inhibitor,human PBMC,6 days,EC50,20 nM
c1cc(CN2CCCNCCNCCCNCC2)ccc1CN1CCCNCCNCCCNCC1,inhibitor,"MAGI, BAL",,IC90,> 10000 nM
C/C(=C\C(=O)OCCCCCCCCC(=O)O)C[C@@H]1OC[C@H](C[C@@H]2O[C@H]2[C@@H](C)[C@H](C)O)[C@@H](O)[C@H]1O,inhibitor,TZM-bl,,EC50,> 100000 nM
Cc1cn([C@H]2C[C@H](N=[N+]=[N-])[C@@H](CO)O2)c(=O)[nH]c1=O,"inhibitor, ELISA","human PBMC, NL43",7 days,IC50,5 nM
COc1cc(F)ccc1-c1ncnc(Nc2cccc(C[S@](C)(=N)=O)c2)n1,inhibitor,human PBMC,6 days,EC50,3400 nM
O=c1oc2c(O)c(O)cc3c(=O)oc4c(O)c(O)cc1c4c23,inhibitor,CEM-GFP,8 days,IC50,73 µg/mL
c1cc(CN2CCCNCCNCCCNCC2)ccc1CN1CCCNCCNCCCNCC1,"inhibitor, luciferase",TZM-bl,,EC50,0.93 nM
Cc1cn([C@H]2C[C@H](N=[N+]=[N-])[C@@H](CO)O2)c(=O)[nH]c1=O,"inhibitor, luciferase",TZM-bl,48 h,IC50,0.043 µg/mL
Cc1nc(C(CN)NC(=O)C(=O)Nc2ccc3c(c2)OCO3)sc1CO (stereo not drawn),ELISA,MT2,,IC50,> 79000 nM
C[C@@H](O[C@H]1OCCN(Cc2n[nH]c(=O)[nH]2)[C@H]1c1ccc(F)cc1)c1cc(C(F)(F)F)cc(C(F)(F)F)c1,"inhibitor, ELISA","human PBMC, BAL",,IC50,6400 nM
O=C(O)c1cc(F)cc(Cn2ccc3ccc(-c4ccc5ccn(Cc6cccc(OC(F)(F)F)c6)c5c4)cc32)c1,inhibitor,BAL,,IC50,1400 nM
O=C1C[C@@H](c2ccc(O)cc2)Oc2cc(O)cc(O)c21,inhibitor,human PBMC,6 days,EC50,> 30000 nM
CC(C)(C)NC(=O)[C@@H]1C[C@@H]2CCCC[C@@H]2CN1C[C@@H](O)[C@H](Cc1ccccc1)NC(=O)[C@H](CC(N)=O)NC(=O)c1ccc2ccccc2n1,inhibitor,T-lymphoid,,IC50,21 nM
C[N+](C)(C)CCCn1c(=O)c2cc(Br)c3c(=O)n(CCC[N+](C)(C)C)c(=O)c4c5[nH]c6ccccc6[nH]c5c(c1=O)c2c34,,"TZM-bl, NL43",48 h,IC50,> 5000 nM
O=C(O)c1cc(O)c(O)c(O)c1,inhibitor,CEM-GFP,8 days,IC50,0.19 µg/mL
